Assay results reported in ChEMBL document CHEMBL4190252, “Synthesis, antitumor activity and CDK1 inhibiton of new thiazole nortopsentin analogues” (Eur J Med Chem, 2017).
pIC50: −log10 of the molar value. Activity calls are given as the source filed them. The calls are words filed in the database; no cut-off is given here.

Assays:
MCF7 [1] = test: Induction of apoptosis in human MCF7 cells assessed as late apoptotic cells at 5 x 10^-8 M after 72 hrs by Annexin V/propidium iodide double staining-based flow cytometry (reference value: 0%); format: functional
In short: (§1)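 MCF-7 cells were grown in RPMI with 10% FBS, 2 mM L-glutamine and antibiotics at 37 °C in 5% CO2. They were seeded at 2.0 x 10^5 cells/cm2 in triplicate, left to adhere overnight, then treated for 72 h; DMSO 0.1% served as vehicle. Trypsinised cells at 2.0 x 10^5/mL were stained with annexin V-FITC and PI for 15 min at room temperature in the dark. At least 1.0 x 10^4 cells were gated into viable, early apoptotic, late apoptotic and necrotic quadrants.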

MCF7 [2] = test: Induction of apoptosis in human MCF7 cells assessed as early apoptotic cells at 5 x 10^-8 M after 72 hrs by Annexin V/propidium iodide double staining-based flow cytometry (reference value: 1%); format: functional; in short: as §1
MCF7 [3] = test: Induction of apoptosis in human MCF7 cells assessed as necrotic cells at 5 x 10^-8 M after 72 hrs by Annexin V/propidium iodide double staining-based flow cytometry (reference value: 0.1%); format: functional; in short: as §1
[4] = target: Cyclin-dependent kinase 1/cyclin B1 (Homo sapiens, UniProt P06493); test: Inhibition of recombinant human full length His-tagged CDK1/cyclin B expressed in baculovirus expression system after 60 mins in presence of omnia peptide substrate by fluorescence based assay
In short: (§2)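 Recombinant human CDK1/cyclin B in kinase buffer with Omnia peptide substrate, ATP and DTT, with inhibitor at 0.1–10 µM. Reactions ran for 60 min at 30 °C, with fluorescence read at ex 360/em 485 nm. Initial velocity came from the RFU-versus-time slope and was plotted against concentration for a dose-response IC50 fit. Values are mean±SD of two determinations.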

[5] = target: Cyclin-dependent kinase 1/cyclin B1 (Homo sapiens) (UniProt P06493+P14635); test: Inhibition of recombinant human full length His-tagged CDK1/cyclin B expressed in baculovirus expression system at 0.1 to 10 uM after 60 mins in presence of omnia peptide substrate by fluorescence based assay; in short: as §2
Chain of Cyclin-dependent kinase 1/cyclin B1 (Homo sapiens) (P06493 whole entry, looked up): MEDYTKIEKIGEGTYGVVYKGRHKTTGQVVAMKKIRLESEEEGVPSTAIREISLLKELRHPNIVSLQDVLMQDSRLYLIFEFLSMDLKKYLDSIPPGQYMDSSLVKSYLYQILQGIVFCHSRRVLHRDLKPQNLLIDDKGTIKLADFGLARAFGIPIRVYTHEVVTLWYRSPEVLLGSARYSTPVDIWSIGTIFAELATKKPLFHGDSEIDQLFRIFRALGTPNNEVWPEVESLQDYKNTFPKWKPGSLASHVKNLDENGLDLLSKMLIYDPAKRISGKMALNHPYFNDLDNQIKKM
Chain of Cyclin-dependent kinase 1/cyclin B1 (Homo sapiens) (P14635 whole entry, looked up): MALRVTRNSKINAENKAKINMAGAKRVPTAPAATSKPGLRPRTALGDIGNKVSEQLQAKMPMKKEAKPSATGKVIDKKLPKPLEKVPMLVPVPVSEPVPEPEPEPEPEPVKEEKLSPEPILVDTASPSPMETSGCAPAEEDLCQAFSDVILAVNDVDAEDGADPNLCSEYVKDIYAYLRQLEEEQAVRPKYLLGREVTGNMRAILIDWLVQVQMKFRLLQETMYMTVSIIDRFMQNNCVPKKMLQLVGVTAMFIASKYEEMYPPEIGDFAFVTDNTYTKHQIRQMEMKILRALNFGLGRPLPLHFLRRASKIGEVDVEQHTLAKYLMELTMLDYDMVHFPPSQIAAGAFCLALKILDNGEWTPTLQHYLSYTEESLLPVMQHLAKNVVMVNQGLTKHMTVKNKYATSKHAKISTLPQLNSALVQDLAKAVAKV

Chain of Cyclin-dependent kinase 1/cyclin B1 (P06493 whole entry): as the sequence (P06493 whole entry, looked up) above
Chain of Cyclin-dependent kinase 1/cyclin B1 (P14635 whole entry, further chain): as the sequence (P14635 whole entry, looked up) above

Row | Structure (SMILES) | Activity (MCF7 [1]) [%] | Activity (MCF7 [2]) [%] | Activity (MCF7 [3]) [%] | pIC50 [4] | inhibition [5]
1 | COCCn1cc(-c2nc(-c3c[nH]c4ncccc34)cs2)c2cc(OC)ccc21 | 0.1 | 54.2 | 0 | 5.94 | –
2 | COCCn1cc(-c2csc(-c3c[nH]c4ccc(Br)cc34)n2)c2cccnc21 | – | – | – | – | inactive
